Source: ChEMBL document CHEMBL3259728, “Design, synthesis and biological evaluation of some novel substituted quinazolines as antitumor agents” (2014)

What was measured:
Type in all cases: functional
MDA-MB-435 = assay: Growth inhibition of human MDA-MB-435 cells assessed as cell growth at 10^-5 M after 48 hrs by SRB assay; settings: MDA-MB-435, 48 h, read-out: Activity
[1] = Growth inhibition of human OVCAR8 cells assessed as cell growth at 10^-4 M after 48 hrs by SRB assay; settings: OVCAR-8, 48 h, read-out: Activity
IGROV-1 = assay: Growth inhibition of human IGROV1 cells assessed as cell growth at 10^-8 M after 48 hrs by SRB assay; settings: IGROV-1, 48 h, read-out: Activity
HT-29 = assay: Cytotoxicity against human HT-29 cells after 48 hrs by SRB assay; settings: HT-29, 48 h
Method in brief: (§1)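 NCI 60-cell-line panel of human tumour lines from nine cancer types. Continuous 48 h exposure at five 10-fold dilutions from 10^-4 to 10^-8 M, with 5-FU as positive control. SRB protein stain read spectrophotometrically at time zero, untreated control and each concentration. GI50, TGI and LC50 were derived from the [(Ti−Tz)/(C−Tz)]×100 growth relations, and out-of-range values are given as > or < the tested limits.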

[2] = Growth inhibition of human NCI-ADR-RES cells assessed as cell growth at 10^-8 M after 48 hrs by SRB assay; settings: read-out: Activity
[3] = Growth inhibition of human HCT15 cells assessed as cell growth at 10^-5 M after 48 hrs by SRB assay; settings: HCT-15, 48 h, read-out: Activity
[4] = Growth inhibition of human UACC62 cells assessed as cell growth at 10^-5 M after 48 hrs by SRB assay; settings: UACC-62, 48 h, read-out: Activity
[5] = Growth inhibition of human SF295 cells assessed as cell growth at 10^-4 M after 48 hrs by SRB assay; settings: SF-295, 48 h, read-out: Activity
[6] = Growth inhibition of human EKVX cells assessed as cell growth at 10^-4 M after 48 hrs by SRB assay; settings: read-out: Activity
Malme-3M = assay: Growth inhibition of human MALME-3M cells assessed as cell growth at 10^-6 M after 48 hrs by SRB assay; settings: read-out: Activity
[7] = Cytotoxicity against human NCI-ADR-RES cells after 48 hrs by SRB assay; method in brief: as §1
NCI-H226 = assay: Growth inhibition of human NCI-H226 cells assessed as cell growth at 10^-8 M after 48 hrs by SRB assay; settings: NCI-H226, 48 h, read-out: Activity
RPMI-8226 [8] = assay: Cytotoxicity against human RPMI8226 cells after 48 hrs by SRB assay; settings: RPMI-8226, 48 h; method in brief: as §1
SNB-19 = assay: Growth inhibition of human SNB19 cells assessed as cell growth at 10^-5 M after 48 hrs by SRB assay; settings: SNB-19, 48 h, read-out: Activity
786-0 [9] = assay: Growth inhibition of human 786-0 cells assessed as cell growth at 10^-8 M after 48 hrs by SRB assay; settings: 786-0, 48 h, read-out: Activity
Method in brief: (§2)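 Five-dose NCI panel protocol. Each dose (10^-4 to 10^-8 M, 10-fold steps) was given as 48 h continuous exposure, and protein was measured by SRB staining. Percentage growth at each level is [(Ti−Tz)/(C−Tz)]×100, where Tz is time-zero absorbance and C is untreated control.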

786-0 [10] = assay: Growth inhibition of human 786-0 cells assessed as cell growth at 10^-7 M after 48 hrs by SRB assay; settings: 786-0, 48 h, read-out: Activity; method in brief: as §2
SNB-75 = assay: Growth inhibition of human SNB75 cells assessed as cell growth at 10^-6 M after 48 hrs by SRB assay; settings: SNB-75, 48 h, read-out: Activity
[11] = Growth inhibition of human Hs578T cells assessed as cell growth at 10^-6 M after 48 hrs by SRB assay; settings: Hs-578T, read-out: Activity
NCI-H322M = assay: Growth inhibition of human NCI-H322M cells assessed as cell growth at 10^-6 M after 48 hrs by SRB assay; settings: read-out: Activity
[12] = Growth inhibition of human BT549 cells assessed as cell growth at 10^-7 M after 48 hrs by SRB assay; settings: BT-549, 48 h, read-out: Activity; method in brief: as §2
[13] = Growth inhibition of human SF295 cells assessed as cell growth at 10^-7 M after 48 hrs by SRB assay; settings: SF-295, 48 h, read-out: Activity
[14] = Growth inhibition of human OVCAR4 cells assessed as cell growth at 10^-7 M after 48 hrs by SRB assay; settings: OVCAR-4, 48 h, read-out: Activity
CCRF-CEM = assay: Growth inhibition of human CCRF-CEM cells assessed as cell growth at 10^-8 M after 48 hrs by SRB assay; settings: read-out: Activity; method in brief: as §2
[15] = Growth inhibition of human HCT15 cells assessed as cell growth at 10^-4 M after 48 hrs by SRB assay; settings: HCT-15, 48 h, read-out: Activity
COLO 205 = assay: Growth inhibition of human COLO205 cells assessed as cell growth at 10^-5 M after 48 hrs by SRB assay; settings: COLO 205, 48 h, read-out: Activity; method in brief: as §2
RPMI-8226 [16] = assay: Growth inhibition of human RPMI8226 cells assessed as cell growth at 10^-5 M after 48 hrs by SRB assay; settings: RPMI-8226, 48 h, read-out: Activity
[17] = Cytotoxicity against human Hs578T cells after 48 hrs by SRB assay; settings: Hs-578T; method in brief: as §1
[18] = Cytotoxicity against human OVCAR5 cells after 48 hrs by SRB assay; settings: OVCAR-5, 48 h; method in brief: as §1
[19] = Growth inhibition of human UO31 cells assessed as cell growth at 10^-4 M after 48 hrs by SRB assay; settings: UO-31, 48 h, read-out: Activity
[20] = read-out: LC50 (the source's name)
[21] = read-out: pLC50 (the source's name) (converted)

## Cc1ccc(-c2nc3ccc(Cl)cc3c(=O)n2/N=C/c2ccccc2)cc1
MDA-MB-435
  growth at 10 µM: 59%
[1]
  growth at 100 µM: 27%
IGROV-1
  growth at 0.01 µM: 94%
HT-29; read-out: GI50
  GI50: 60.2 µM
HT-29; read-out: LC50
  LC50: > 100 µM
HT-29; read-out: TGI
  TGI: > 100 µM
HT-29; read-out: pGI50 (converted)
  GI50: 60.3 µM
HT-29; read-out: pLC50 (converted)
  LC50: > 100 µM
HT-29; read-out: pTGI
  TGI: > 100 µM
[2]
  growth at 0.01 µM: 98%
[3]
  growth at 10 µM: 79%
[4]
  growth at 10 µM: 62%
[5]
  growth at 100 µM: 18%
[6]
  growth at 100 µM: 11%
Malme-3M
  growth at 1 µM: 74%
[7]; read-out: GI50
  GI50: 8.87 µM
[7]; [20]
  CC50: > 100 µM
[7]; read-out: TGI
  TGI: > 100 µM
[7]; read-out: pGI50 (converted)
  GI50: 8.91 µM
[7]; [21]
  CC50: > 100 µM
[7]; read-out: pTGI
  TGI: > 100 µM
NCI-H226
  growth at 0.01 µM: 91%
RPMI-8226 [8]; read-out: GI50
  GI50: > 100 µM
RPMI-8226 [8]; [20]
  CC50: > 100 µM
RPMI-8226 [8]; read-out: TGI
  TGI: > 100 µM
RPMI-8226 [8]; read-out: pGI50 (converted)
  GI50: > 100 µM
RPMI-8226 [8]; [21]
  CC50: > 100 µM
RPMI-8226 [8]; read-out: pTGI
  TGI: > 100 µM
SNB-19
  growth at 10 µM: 34%
786-0 [9]
  growth at 0.01 µM: 90%
786-0 [10]
  growth at 0.1 µM: 93%
SNB-75
  growth at 1 µM: 64%
[11]
  growth at 1 µM: 84%
NCI-H322M
  growth at 1 µM: 82%
[12]
  growth at 0.1 µM: 94%
[13]
  growth at 0.1 µM: 80%
[14]
  growth at 0.1 µM: 96%
CCRF-CEM
  growth at 0.01 µM: 98%
[15]
  growth at 100 µM: 69%
COLO 205
  growth at 10 µM: 47%
RPMI-8226 [16]
  growth at 10 µM: 72%
[17]; read-out: GI50
  GI50: 2.62 µM
[17]; read-out: LC50
  LC50 (concentration giving 50% net cell kill): > 100 µM
[17]; read-out: TGI
  TGI: 17.2 µM
[17]; read-out: pGI50 (converted)
  GI50: 2.63 µM
[17]; read-out: pLC50 (converted)
  LC50 (concentration giving 50% net cell kill): > 100 µM
[17]; read-out: pTGI (converted)
  TGI: 17.4 µM
[18]; read-out: GI50
  GI50: > 100 µM
[18]; [20]
  CC50: > 100 µM
[18]; read-out: TGI
  TGI: > 100 µM
[18]; read-out: pGI50 (converted)
  GI50: > 100 µM
[18]; [21]
  CC50: > 100 µM
[18]; read-out: pTGI
  TGI: > 100 µM
[19]
  growth at 100 µM: 39%
